According to ChEMBL document CHEMBL3244313, “Synthesis of some carbon-3 substituted 1,4-benzodiazepin-2-ones and their central nervous system effects” (J Med Chem, 1979):
Calls of active or inactive are those of the source. The rule behind the calls is not given here.

Assays:
Mus musculus [1] = experiment: Potency index, ratio of chlordiazepoxide ED50 to compound ED50 for anticonvulsant activity in po dosed albino Swiss-Webster mouse assessed as reduction of minimum electro shock-induced seizure; type: functional
[2] = Toxicity in po dosed albino Swiss-Webster mouse; type: organism-based; conditions: in vivo
Mus musculus [3] = experiment: Potency index, ratio of chlordiazepoxide ED50 to compound ED50 for anticonvulsant activity in po dosed albino Swiss-Webster mouse assessed as reduction of pentylenetetrazole-induced seizure; type: functional
Mus musculus [4] = experiment: Potency index, ratio of chlordiazepoxide ED50 to compound ED50 for hypnotic activity in po dosed albino Swiss-Webster mouse; type: functional
Mus musculus [5] = experiment: Potency index, ratio of chlordiazepoxide ED50 to compound ED50 for behavioral activity in po dosed albino Swiss-Webster mouse by fighting test; type: functional
Mus musculus [6] = experiment: Potency index, ratio of chlordiazepoxide ED50 to compound ED50 for muscle relaxing activity in po dosed albino Swiss-Webster mouse; type: functional
Mus musculus [7] = experiment: Potency index, ratio of chlordiazepoxide ED50 to compound ED50 for anticonvulsant activity in po dosed albino Swiss-Webster mouse assessed as reduction of maximum electro shock-induced seizure; type: functional
Mus musculus [8] = experiment: Muscle relaxing activity in po dosed albino Swiss-Webster mouse; type: functional, organism-based
How it was run: (§1)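 Oral dosing in male and female albino Swiss-Webster mice weighing 25–30 g, six mice per group. ED50 determined with 95% confidence limits.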

Mus musculus [9] = experiment: Anticonvulsant activity in po dosed albino Swiss-Webster mouse assessed as reduction of minimum electro shock-induced seizure; type: functional, organism-based; how it was run: as §1
[10] = 1-Octanol-aqueous phosphate buffer partition coefficient, log P of the compound at pH 7.35; type: physicochemical
How it was run: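 Concentrations in each phase (C_oct, C_w) measured by UV spectrophotometry. P_oct = C_oct/C_w, reported as log P_oct.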

Mus musculus [11] = experiment: Anticonvulsant activity in po dosed albino Swiss-Webster mouse assessed as reduction of maximum electro shock-induced seizure; type: functional, organism-based; how it was run: as §1
Mus musculus [12] = experiment: Anticonvulsant activity in po dosed albino Swiss-Webster mouse assessed as reduction of pentylenetetrazole-induced seizure; type: functional, organism-based; how it was run: as §1

Structure (SMILES) | Ratio ED50 (Mus musculus [1]) | LD50 [2] [µmol/kg] | Ratio ED50 (Mus musculus [3]) | Ratio ED50 (Mus musculus [4]) | Ratio ED50 (Mus musculus [5]) | Ratio ED50 (Mus musculus [6]) | Ratio ED50 (Mus musculus [7]) | Activity (Mus musculus [8]) | Activity (Mus musculus [9]) | logD [10] | Activity (Mus musculus [11]) | Activity (Mus musculus [12])
CC(=O)OC[C@H]1O[C@@H](OCCOC2N=C(c3ccccc3)c3cc(Cl)ccc3NC2=O)[C@H](OC(C)=O)[C@@H](OC(C)=O)[C@@H]1OC(C)=O (mixture of isomers) | 1.02 | 17200 | 13.8 | 0.76 | 1.83 | 0.75 | 3.4 | – | – | – | – | –
CC1(C)OCC(COC2N=C(c3ccccc3Cl)c3cc(Cl)ccc3NC2=O)O1 (centres undefined) | – | 7590 | – | 2 | 2.3 | – | – | inactive | inactive | 2.48 | inactive | inactive
O=C1Nc2ccc(Cl)cc2C(c2ccccc2)=NC1OC(=O)C(Cl)(Cl)Cl (centres undefined) | 1.32 | 6850 | 16.5 | 0.73 | 1.92 | 1.6 | 5.7 | – | – | – | – | –
O=C1Nc2ccc(Cl)cc2C(c2ccccc2)=NC1OCCO (centres undefined) | 0.4 | 18100 | 10.3 | 0.35 | 1.7 | 1.3 | 0.58 | – | – | 1.99 | – | –
CC(=O)OC[C@H]1O[C@H](OCCOC2N=C(c3ccccc3)c3cc(Cl)ccc3NC2=O)[C@H](OC(C)=O)[C@@H](OC(C)=O)[C@@H]1OC(C)=O (mixture of isomers) | 0.98 | 17300 | 13.4 | 0.9 | 1.78 | 0.68 | 3.6 | – | – | – | – | –
O=C1Nc2ccc(Cl)cc2C(c2ccccc2)=NC1OCC(O)CO (centres undefined) | 0.52 | 16600 | 12.5 | 0.51 | 1.4 | 0.7 | 2.3 | – | – | 1.71 | – | –
CC1(C)OCC(COC2N=C(c3ccccc3)c3cc(Cl)ccc3NC2=O)O1 (centres undefined) | – | 9980 | – | 0.52 | 1.7 | – | – | inactive | inactive | 2.14 | inactive | inactive
CNC1=Nc2ccc(Cl)cc2C(c2ccccc2)=[N+]([O-])C1 [CHLORDIAZEPOXIDE] | – | – | – | – | – | – | – | – | – | 2.5 | – | –
CN1CCN=C(c2ccccc2)c2cc(Cl)ccc21 [MEDAZEPAM] | 0.32 | 5240 | 6.2 | 0.3 | 1 | 1.3 | 0.81 | – | – | 4.05 | – | –
CN1C(=O)C(OC(=O)C(Cl)(Cl)Cl)N=C(c2ccccc2)c2cc(Cl)ccc21 (centres undefined) | 1.62 | 5600 | 15.3 | 0.9 | 1.3 | 1.93 | 5.2 | – | – | – | – | –
CN1C(=O)C(OCC(O)CO)N=C(c2ccccc2)c2cc(Cl)ccc21 (centres undefined) | – | 16000 | 10.3 | 0.42 | 1 | 0.8 | 0.38 | – | inactive | 1.74 | – | –
CN1C(=O)C(OCC2COC(C)(C)O2)N=C(c2ccccc2)c2cc(Cl)ccc21 (centres undefined) | – | 9160 | – | 2.3 | 1.9 | – | – | inactive | inactive | 2.37 | inactive | inactive
O=C1Nc2ccc(Cl)cc2C(c2ccccc2Cl)=NC1OCCO (centres undefined) | 2.8 | 9360 | 33.6 | 0.65 | 17.8 | 1.86 | 1.2 | – | – | 2.04 | – | –
CN1C(=O)C(OCCO)N=C(c2ccccc2)c2cc(Cl)ccc21 (centres undefined) | 8.3 | 17400 | 12.5 | 0.4 | 1.5 | 1.1 | 0.8 | – | – | 1.98 | – | –
O=C1Nc2ccc(Cl)cc2C(c2ccccc2Cl)=NC1OCC(O)CO (centres undefined) | 0.86 | 7820 | 36.8 | 0.58 | 15.3 | 1.25 | 4.68 | – | – | 1.96 | – | –
